LEDGF integ inh = blockers of LEDGF/p75-dependent integrase strand transfer – biochemical, TR-FRET, high throughput, primary screen; inhibition, % at 3.7 µM; TR-FRET IN-LEDGF/p75 DNA integration, Eu/Cy5; 370,000 tested, 0.64% active;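 active means inhibition above the screen-wide mean plus 3 SD, cut at about 13% in these data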;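 further: signal is the Cy5 over europium emission ratio at 671 and 618 nm; 0% = plate median of compound wells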
UHRF1 binding = UHRF1 methylated DNA binding inhibitors, primary screen, counter-screen for MBD2 inhibitor project, biochemical, TR-FRET, human UHRF1, single concentration. inhibition, % at 4.4 µM. AID 687016, 2013. E3 ubiquitin-protein ligase UHRF1 (Homo sapiens), Q96T88. UHRF1 binding to methylated oligo. 370,000 tested, 0.75% active;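 further: UHRF1 SRA domain binding a hemimethylated CpG hairpin DNA probe; 0% = median of test compound wells and 100% = reference inhibitor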
Target sequence (Q96T88 whole entry, looked up, the tested form may be a part): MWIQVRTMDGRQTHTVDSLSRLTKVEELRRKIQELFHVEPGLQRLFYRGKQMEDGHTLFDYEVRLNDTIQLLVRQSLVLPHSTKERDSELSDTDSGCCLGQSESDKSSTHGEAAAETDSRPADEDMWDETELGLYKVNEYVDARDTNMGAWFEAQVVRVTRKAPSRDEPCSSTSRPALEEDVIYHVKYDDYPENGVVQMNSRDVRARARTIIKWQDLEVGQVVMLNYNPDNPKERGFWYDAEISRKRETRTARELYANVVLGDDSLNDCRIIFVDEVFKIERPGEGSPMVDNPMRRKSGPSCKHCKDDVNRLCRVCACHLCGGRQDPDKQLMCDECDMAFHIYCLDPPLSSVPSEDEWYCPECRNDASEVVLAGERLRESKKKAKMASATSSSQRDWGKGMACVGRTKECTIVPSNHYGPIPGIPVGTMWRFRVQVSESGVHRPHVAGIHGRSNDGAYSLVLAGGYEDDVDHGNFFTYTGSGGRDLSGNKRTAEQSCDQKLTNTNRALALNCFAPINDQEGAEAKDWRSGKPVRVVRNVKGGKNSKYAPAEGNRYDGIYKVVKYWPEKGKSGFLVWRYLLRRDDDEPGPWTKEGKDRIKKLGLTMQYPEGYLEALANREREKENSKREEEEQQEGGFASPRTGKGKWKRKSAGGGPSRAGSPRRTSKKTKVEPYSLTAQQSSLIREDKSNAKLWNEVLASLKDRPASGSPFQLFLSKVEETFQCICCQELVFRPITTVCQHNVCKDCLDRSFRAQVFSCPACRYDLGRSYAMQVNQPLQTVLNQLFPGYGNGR
TDP2 absorb = human TDP2 enzyme inhibitors, primary screen, biochemical, epi absorbance, recombinant enzyme | inhibition, % at 12.8 µM | Tyrosyl-DNA phosphodiesterase 2 (Homo sapiens), O95551 | 370,000 tested, 0.34% active | T5PNP hydrolysis, p-nitrophenol absorbance 415 nm;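 active means inhibition above the mean of all tested compounds plus 3 SD, set per campaign, cut at about 25% in these data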;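 further: 0% = DMSO with enzyme and 100% = buffer with substrate but no TDP2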
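Test system: Human TDP2 enzyme | Reagent: 5 mM T5PNP | Compound dosing: 12.8 µM single point, 1% DMSO | Incubation: Enzyme reaction with compound for 2 h at 37 °C | Technique: p-Nitrophenol epi absorbance | Read-out: % inhibition relative to enzyme-containing and enzyme-free wells | Benchmarks: High control without enzyme, low control DMSO plus TDP2 | Replicates: Singlicate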
MBD2 DNA inh = inhibitors of MBD2 binding to methylated DNA, primary screen, biochemical, TR-FRET, DNA-binding domain, human; Methyl-CpG-binding domain protein 2 (Homo sapiens), Q9UBB5; MBD2 binding to methylated oligonucleotide; inhibition, % at 4.4 µM; 370,000 tested, 0.31% active; AID 686964, 2013; in the data active means inhibition above about 13%
UHRF1 DNA bind = UHRF1 methylated DNA binding inhibitors, counter-screen for MBD2 inhibitor project, biochemical, TR-FRET, human UHRF1. shares compounds with MBD2 DNA inh. UHRF1 binding to methylated oligonucleotide. inhibition, % at 4.4 µM. 1,000 tested, 25% active;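 further: UHRF1 SRA domain binding a labeled hemimethylated CpG hairpin DNA; 0% = vehicle only and 100% = reference inhibitor with vehicle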
MBD2 confirm = inhibitors of MBD2 binding to methylated DNA, confirmation, biochemical, TR-FRET, DNA-binding domain, human; inhibition, % at 4.4 µM; AID 720531, 2013; TR-FRET MBD2-DBD binding to methylated oligonucleotide; 1,000 tested, 26% active; shares compounds with MBD2 DNA inh; in the data active means inhibition above about 14%
* = called active by the depositor. This is a sample that favours compounds with a hit; in the whole collection about 1.6% have one here. Unless noted, no stated cut-off is given here; in the data, active means inhibition above about 21%; inactive means the rest.

What do the screens show for `Cc1ccc2ccccc2c1NC(=O)CNC1CCCCC1`?
LEDGF integ inh: 0; UHRF1 binding: 0; TDP2 absorb: 8; MBD2 DNA inh: 18*; UHRF1 DNA bind: 4; MBD2 confirm: 5

What do the screens show for `O=c1[nH]c(=S)[nH]c(O)c1N=Nc1ccc(S(=O)(=O)N2CCc3ccccc32)cc1`?
LEDGF integ inh: 0; UHRF1 binding: -9; TDP2 absorb: -20; MBD2 DNA inh: -9

What do the screens show for `Fc1ccc(CNC2CN3CCC2CC3)cc1` (stereo not given)?
LEDGF integ inh: 2; UHRF1 binding: 4; TDP2 absorb: 0; MBD2 DNA inh: 2

Results for Cc1cc(C)cc(N2C(=O)NC(=O)/C(=C\c3cccn3-c3ccc(Cl)cc3)C2=O)c1 ?
LEDGF integ inh: -3; UHRF1 binding: -3; TDP2 absorb: 1; MBD2 DNA inh: -1

How did COC1C(C)OC(OC2CC(C)(O)Cc3cc4c(c(O)c32)C(=O)c2c(O)cc3c(c2C4=O)OC2OC3(C)C(O)C(N(C)C)C2O)C(OC)C1(C)OC (stereo not given) do in these assays?
LEDGF integ inh: 3; UHRF1 binding: 97*; TDP2 absorb: -3; MBD2 DNA inh: 107*; UHRF1 DNA bind: 102*; MBD2 confirm: 109*

What do the screens show for `COC(=O)C1=C(c2ccc(F)cc2OCc2ccccc2)C[C@@H]2CC[C@H]1N2C(=O)NCCOc1ccccc1Cl`?
LEDGF integ inh: -2; UHRF1 binding: 1; TDP2 absorb: -6; MBD2 DNA inh: 16*; UHRF1 DNA bind: -3; MBD2 confirm: 2

What do the screens show for `C=CCn1c(O)c(C(CC)=NCc2ccco2)c(=O)[nH]c1=O`?
LEDGF integ inh: -9; UHRF1 binding: 2; TDP2 absorb: -9; MBD2 DNA inh: 3

How did CCCCn1c(=O)c(C=Nc2cccnc2Cl)c(O)n(CCCCl)c1=O do in these assays?
LEDGF integ inh: -4; UHRF1 binding: 4; TDP2 absorb: -8; MBD2 DNA inh: -3

How did O=C(CCN1CC1)OCCOC(=O)CCN1CC1 do in these assays?
LEDGF integ inh: -4; UHRF1 binding: 2; TDP2 absorb: 10; MBD2 DNA inh: 7

Results for O=C(COc1ccc(Cl)cc1)NCCc1cnc[nH]1 ?
LEDGF integ inh: 5; UHRF1 binding: -2; TDP2 absorb: -2; MBD2 DNA inh: 52*; UHRF1 DNA bind: 8; MBD2 confirm: 1

What do the screens show for `C#CCCC[C@@H]1OC(=O)CNC(=O)C([C@@H](C)CC)NC(=O)[C@@H]2CCCN2C(=O)C([C@@H](C)CC)OC(=O)[C@H](Cc2ccccc2)N(C)C(=O)[C@H](C(C)C)NC(=O)C1(C)C` (stereo not given in full)?
LEDGF integ inh: 5; UHRF1 binding: 43*; TDP2 absorb: -9; MBD2 DNA inh: 15*; UHRF1 DNA bind: 7; MBD2 confirm: 2

What do the screens show for `Cc1ccc(-c2cc(-c3ccccc3)cc(-c3ccccc3)[n+]2-c2ccccc2C(=O)O)cc1`?
LEDGF integ inh: 3; UHRF1 binding: 21*; TDP2 absorb: 8; MBD2 DNA inh: 19*; UHRF1 DNA bind: 12; MBD2 confirm: 28*

What do the screens show for `COc1ccccc1/C=C1\C(=O)NC(=S)N(c2ccccc2)C1=O`?
LEDGF integ inh: 5; UHRF1 binding: 1; TDP2 absorb: -10; MBD2 DNA inh: -2

How did CCc1ccccc1NC(=O)CNC1CCCCC1 do in these assays?
LEDGF integ inh: -3; UHRF1 binding: 2; TDP2 absorb: 7; MBD2 DNA inh: 2

What do the screens show for `O=C(O)C1CN2CCC1CC2` (stereo not given)?
LEDGF integ inh: 1; UHRF1 binding: -1; TDP2 absorb: 9; MBD2 DNA inh: 14*; UHRF1 DNA bind: 7; MBD2 confirm: 3
